According to ChEMBL document CHEMBL5678805, “Intermittent administration of MEK inhibitor GDC-0973 plus PI3K inhibitor GDC-0941 triggers robust apoptosis and tumor growth inhibition” (Cancer Res, 2012):
Active and inactive are the calls of the source. No cut-off for these calls is given here.

Columns and labels:
NCI-H2122 [1] = assay: Antitumor activity against human NCI-H2122 cells xenografted in mouse assessed as tumor growth inhibition at 20 mg/kg, po administered once a day for 21 days in presence of 4-(2-(1H-indazol-4-yl)-6-((4-(methylsulfonyl)piperazin-1-yl)methyl)thieno[3,2-d]pyrimidin-4-yl)morpholine; format: functional; conditions: NCI-H2122, 504 h, time 21 day, read-out: TGI
Summary of the method: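 Mice bearing NCI-H2122 xenografts were given MEK inhibitor, PI3K inhibitor, or both, orally once daily for 21 consecutive days at the doses labeled. Caliper tumor volumes were calculated as (L×W×W)/2. %TGI was derived from the AUC of the fitted growth curve per day relative to vehicle.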

A2058 = assay: Antitumor activity against human A2058 cells xenografted in mouse assessed as tumor growth inhibition at 20 mg/kg, po administered every third day for 21 days; format: functional; conditions: A2058, 504 h, time 21 day, read-out: TGI
Summary of the method: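 Human tumor xenografts in mice. Drugs given orally, as single agents or combined with the PI3K inhibitor. Schedules were daily (QD) or every third day (Q3D) over 21 days. Tumor volume was measured by caliper as (L×W×W)/2. %TGI = 100×[1 − AUC(treatment/d)/AUC(vehicle/d)] from fitted growth curves, with group means. Tumor lysates were immunoblotted for pS6.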

[2] = target: Serine/threonine-protein kinase Nek3 (Homo sapiens, UniProt P51956); assay: Inhibition of NEK3 (unknown origin)
[3] = target: Vascular endothelial growth factor receptor 3 (Homo sapiens, UniProt P35916); assay: Inhibition of Flt4 (unknown origin)
[4] = target: Protein kinase C beta type (Homo sapiens, UniProt P05771); assay: Inhibition of PKCbeta2 (unknown origin)
[5] = target: Dual specificity mitogen-activated protein kinase kinase 4 (Homo sapiens, UniProt P45985); assay: Inhibition of MKK4 (unknown origin)
NCI-H2122 [6] = assay: Antitumor activity against human NCI-H2122 cells harboring KRAS […]/LKB1 P281/TP53Q61L/C176Fl/CDKN2A mutant xenografted in mouse assessed as tumor growth inhibition at 10 mg/kg, po; format: functional; conditions: read-out: TGI
Summary of the method: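 NCI-H2122 (KRAS G12C) NSCLC xenografts in mice were dosed orally once daily for 21 consecutive days. Tumor volume was measured with calipers as (L×W×W)/2, and body weight was tracked. %TGI was derived from the area under the fitted growth curve per day versus vehicle. Group means with SEM were reported.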

888-mel = assay: Inhibition of ERK phosphorylation in human 888-mel cells preincubated for 24 hrs followed by compound washout and measured after 2 hrs in presence of 4-(2-(1H-indazol-4-yl)-6-((4-(methylsulfonyl)piperazin-1-yl)methyl)thieno[3,2-d]pyrimidin-4-yl)morpholine by immunoblotting analysis; format: cell-based
Summary of the method: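 The medium was then exchanged to remove compound. Lysates were prepared 2 and 24 h after washout and immunoblotted for cleaved PARP, p-AKT and p-ERK using HRP secondary antibody and ECL.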

G-361 = assay: Antiproliferative activity against human G361 cells assessed reduction in cell viability incubated for 4 days in presence of 4-(2-(1H-indazol-4-yl)-6-((4-(methylsulfonyl)piperazin-1-yl)methyl)thieno[3,2-d]pyrimidin-4-yl)morpholine by celltiter-glo assay; format: functional; conditions: time 4 day
Summary of the method: (§1)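 4-day CellTiter-Glo viability read-out on melanoma lines, cells exposed to increasing concentrations of each inhibitor alone and in combination.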

DLD-1 = assay: Antitumor activity against human DLD-1 cells harboring KRAS G13D/IDH1 G97D/SMO T640A/APC I1417 mutant xenografted in mouse assessed as tumor growth inhibition at 10 mg/kg, po; format: functional; conditions: read-out: TGI
Summary of the method: (§2)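 Single-agent dose ranging in human tumor xenograft mice at 2.5, 5 or 10 mg/kg oral. Tumor volume was measured by caliper as (L×W×W)/2. %TGI = 100×[1 − AUC(treatment/d)/AUC(vehicle/d)] from the fitted growth curve per dose group, relative to vehicle.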

[7] = Antitumor activity against human A375.X1 cells harboring BRAF V600E/CDKN2A E61 mutant xenografted in mouse assessed as tumor growth inhibition at 5 mg/kg, po; format: functional; conditions: A375.X1, read-out: TGI; summary of the method: as §2
NCI-H69 = assay: Antitumor activity against human NCI-H69 cells harboring RBI E748/PK3CA G106_R108/TP53 E171 mutant xenografted in mouse assessed as tumor growth inhibition at 10 mg/kg, po; format: functional; conditions: read-out: TGI
Summary of the method: (§3)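 Human tumor xenografts in mice were dosed orally at the indicated mg/kg. Tumor volume was measured with calipers as (L×W×W)/2. %TGI = 100 × [1 − (AUC treatment/d)/(AUC vehicle/d)], using the area under the fitted tumor-growth curve per day for each dose group relative to vehicle.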

NCI-H2122 [8] = assay: Antitumor activity against human NCI-H2122 cells xenografted in mouse assessed as tumor growth inhibition at 15 mg/kg, po administered every third day for 21 days in presence of 4-(2-(1H-indazol-4-yl)-6-((4-(methylsulfonyl)piperazin-1-yl)methyl)thieno[3,2-d]pyrimidin-4-yl)morpholine; format: functional; conditions: NCI-H2122, 504 h, time 21 day, read-out: TGI
Summary of the method: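 Dosing was oral, every third day (Q3D) across 21 days, with single agents or the MEK plus PI3K combination in NCI-H2122 xenograft mice. Tumor volume was calculated as (L×W×W)/2 from caliper measurements. %TGI was derived from fitted-curve AUC per day relative to vehicle, with body weight monitored.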

Casein kinase 2 = Casein kinase 2 (Homo sapiens, UniProt P67870+P68400+P19784+Q8NEV1); assay: Inhibition of CK2 (unknown origin); format: protein assay
[9] = target: Serine/threonine-protein kinase pim-1 (Homo sapiens, UniProt P11309); assay: Inhibition of PIM1 (unknown origin)
NCI-H2122 [10] = assay: Antitumor activity against human NCI-H2122 cells xenografted in mouse assessed as reduction in ERK phosphorylation at 1 to 10 mg/kg, po administered for 3 days and measured at 8 hrs by Western blot analysis; format: functional; design: scale not given: the % may be the effect or the level left; conditions: time 80 hrs
Summary of the method: (§4)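 NCI-H2122 xenograft mice received 3 daily oral doses of 1, 3, 5 or 10 mg/kg. Tumors were collected 2, 8 and 24 h after the last dose, pulverized on dry ice and lysed. Lysates were run on 4–12% SDS-PAGE and transferred to nitrocellulose. p-ERK1/2 and t-ERK1/2 bands were quantified on an Odyssey imager and expressed relative to vehicle-treated mice (0 h).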

NCI-H2122 [11] = assay: Antitumor activity against human NCI-H2122 cells xenografted in mouse assessed as reduction in ERK phosphorylation at 1 to 10 mg/kg, po administered for 3 days and measured at 24 hrs by Western blot analysis; format: functional; design: scale not given: the % may be the effect or the level left; conditions: time 96 hrs; summary of the method: as §4
[12] = Antiproliferative activity against human Mel 928 cells assessed reduction in cell viability incubated for 4 days in presence of 4-(2-(1H-indazol-4-yl)-6-((4-(methylsulfonyl)piperazin-1-yl)methyl)thieno[3,2-d]pyrimidin-4-yl)morpholine by celltiter-glo assay; format: functional; conditions: time 4 day; summary of the method: as §1
NCI-H441 = assay: Antitumor activity against human NCI-H441 cells harboring KRAS G12V/TP53 R158L/MET high mutant xenografted in mouse assessed as tumor growth inhibition at 10 mg/kg, po; format: functional; conditions: read-out: TGI; summary of the method: as §3
[13] = target: Beta-adrenergic receptor kinase 1 (Homo sapiens, UniProt P25098); assay: Inhibition of GRK2 (unknown origin)
HCT-116 = assay: Antitumor activity against human HCT-116 cells harboring KRAS G13D/PIK3CA […]/CTNNB1 S45del/CDKN2A G23fs mutant xenografted in mouse assessed as tumor growth inhibition at 5 mg/kg, po; format: functional; conditions: read-out: TGI; summary of the method: as §2

Chain of Serine/threonine-protein kinase Nek3 (P51956 whole entry): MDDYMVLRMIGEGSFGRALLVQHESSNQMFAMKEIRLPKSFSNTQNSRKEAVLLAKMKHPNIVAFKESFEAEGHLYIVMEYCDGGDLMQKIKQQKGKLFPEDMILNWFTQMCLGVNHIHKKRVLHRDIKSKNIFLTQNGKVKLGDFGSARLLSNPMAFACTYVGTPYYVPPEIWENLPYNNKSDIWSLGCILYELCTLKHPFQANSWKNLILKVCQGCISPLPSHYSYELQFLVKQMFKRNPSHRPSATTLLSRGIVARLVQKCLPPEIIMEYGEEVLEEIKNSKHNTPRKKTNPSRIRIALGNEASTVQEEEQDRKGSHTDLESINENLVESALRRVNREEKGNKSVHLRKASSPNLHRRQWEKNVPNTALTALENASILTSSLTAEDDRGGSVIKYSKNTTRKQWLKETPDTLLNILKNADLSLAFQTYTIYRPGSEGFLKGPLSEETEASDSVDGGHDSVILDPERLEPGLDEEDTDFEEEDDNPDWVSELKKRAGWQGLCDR
Chain of Dual specificity mitogen-activated protein kinase kinase 4 (P45985 whole entry): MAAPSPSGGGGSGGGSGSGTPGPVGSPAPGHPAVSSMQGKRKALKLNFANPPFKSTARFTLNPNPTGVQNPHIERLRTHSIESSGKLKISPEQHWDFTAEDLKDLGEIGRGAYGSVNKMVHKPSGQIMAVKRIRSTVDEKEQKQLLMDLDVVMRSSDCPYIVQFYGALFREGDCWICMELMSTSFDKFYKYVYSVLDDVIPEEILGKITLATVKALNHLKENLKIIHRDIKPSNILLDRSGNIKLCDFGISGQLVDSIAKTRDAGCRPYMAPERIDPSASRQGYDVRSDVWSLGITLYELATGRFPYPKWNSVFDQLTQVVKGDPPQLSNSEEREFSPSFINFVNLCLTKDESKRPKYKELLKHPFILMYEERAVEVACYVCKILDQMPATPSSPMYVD
Chain of Vascular endothelial growth factor receptor 3 (P35916 whole entry): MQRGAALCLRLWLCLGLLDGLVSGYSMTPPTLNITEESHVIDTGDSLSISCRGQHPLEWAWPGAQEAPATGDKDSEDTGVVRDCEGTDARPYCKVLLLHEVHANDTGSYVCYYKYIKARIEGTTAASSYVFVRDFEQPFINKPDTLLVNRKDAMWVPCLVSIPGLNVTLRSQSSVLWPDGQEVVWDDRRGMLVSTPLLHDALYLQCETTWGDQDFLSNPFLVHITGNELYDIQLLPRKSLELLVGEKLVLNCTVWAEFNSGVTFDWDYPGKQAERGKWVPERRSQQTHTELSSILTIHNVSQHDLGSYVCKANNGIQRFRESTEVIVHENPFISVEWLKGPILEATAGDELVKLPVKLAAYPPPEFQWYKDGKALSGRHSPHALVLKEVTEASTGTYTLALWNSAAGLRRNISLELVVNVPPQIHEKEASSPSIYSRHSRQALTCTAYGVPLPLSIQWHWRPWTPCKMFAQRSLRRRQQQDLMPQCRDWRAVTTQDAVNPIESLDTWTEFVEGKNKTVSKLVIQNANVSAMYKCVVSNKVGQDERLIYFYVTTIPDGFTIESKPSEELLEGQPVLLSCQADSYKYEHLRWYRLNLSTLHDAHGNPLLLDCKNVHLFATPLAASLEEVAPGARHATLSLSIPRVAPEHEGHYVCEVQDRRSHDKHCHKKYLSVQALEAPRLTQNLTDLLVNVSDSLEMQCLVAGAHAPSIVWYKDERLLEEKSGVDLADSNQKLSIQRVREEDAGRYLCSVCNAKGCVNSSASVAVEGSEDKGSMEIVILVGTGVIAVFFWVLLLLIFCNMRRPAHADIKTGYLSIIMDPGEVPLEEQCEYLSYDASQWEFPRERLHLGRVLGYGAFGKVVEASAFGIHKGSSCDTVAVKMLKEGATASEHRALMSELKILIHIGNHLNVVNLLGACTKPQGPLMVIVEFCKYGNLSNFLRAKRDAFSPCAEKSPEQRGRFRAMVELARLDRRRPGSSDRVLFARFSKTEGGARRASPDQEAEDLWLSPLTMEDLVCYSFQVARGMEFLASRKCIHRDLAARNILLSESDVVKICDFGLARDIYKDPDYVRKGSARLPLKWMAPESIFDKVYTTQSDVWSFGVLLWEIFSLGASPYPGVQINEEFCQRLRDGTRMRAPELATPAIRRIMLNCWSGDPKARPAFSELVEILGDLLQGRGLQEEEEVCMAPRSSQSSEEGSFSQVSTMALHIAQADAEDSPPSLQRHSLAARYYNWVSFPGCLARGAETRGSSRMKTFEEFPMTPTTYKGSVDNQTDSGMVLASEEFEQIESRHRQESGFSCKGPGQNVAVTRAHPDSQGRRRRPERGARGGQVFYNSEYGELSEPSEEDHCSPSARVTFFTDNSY
Chain of Beta-adrenergic receptor kinase 1 (P25098 whole entry): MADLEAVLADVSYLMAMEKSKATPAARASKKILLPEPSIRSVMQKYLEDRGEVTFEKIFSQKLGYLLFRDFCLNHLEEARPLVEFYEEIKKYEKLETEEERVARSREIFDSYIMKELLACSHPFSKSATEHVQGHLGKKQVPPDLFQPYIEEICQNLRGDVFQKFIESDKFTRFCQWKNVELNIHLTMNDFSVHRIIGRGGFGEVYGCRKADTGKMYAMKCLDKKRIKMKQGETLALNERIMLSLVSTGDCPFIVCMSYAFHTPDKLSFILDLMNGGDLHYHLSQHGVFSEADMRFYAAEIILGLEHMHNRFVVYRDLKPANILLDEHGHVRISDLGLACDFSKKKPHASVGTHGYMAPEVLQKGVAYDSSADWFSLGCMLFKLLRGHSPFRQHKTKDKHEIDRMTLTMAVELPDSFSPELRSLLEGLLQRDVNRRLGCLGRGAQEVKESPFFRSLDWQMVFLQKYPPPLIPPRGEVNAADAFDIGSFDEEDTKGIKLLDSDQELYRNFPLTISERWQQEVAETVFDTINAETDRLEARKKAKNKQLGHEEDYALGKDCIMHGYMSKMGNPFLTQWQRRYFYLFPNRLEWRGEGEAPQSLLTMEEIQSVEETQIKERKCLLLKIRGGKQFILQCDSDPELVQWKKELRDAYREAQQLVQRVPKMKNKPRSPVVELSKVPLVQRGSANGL
Chain of Protein kinase C beta type (P05771 whole entry): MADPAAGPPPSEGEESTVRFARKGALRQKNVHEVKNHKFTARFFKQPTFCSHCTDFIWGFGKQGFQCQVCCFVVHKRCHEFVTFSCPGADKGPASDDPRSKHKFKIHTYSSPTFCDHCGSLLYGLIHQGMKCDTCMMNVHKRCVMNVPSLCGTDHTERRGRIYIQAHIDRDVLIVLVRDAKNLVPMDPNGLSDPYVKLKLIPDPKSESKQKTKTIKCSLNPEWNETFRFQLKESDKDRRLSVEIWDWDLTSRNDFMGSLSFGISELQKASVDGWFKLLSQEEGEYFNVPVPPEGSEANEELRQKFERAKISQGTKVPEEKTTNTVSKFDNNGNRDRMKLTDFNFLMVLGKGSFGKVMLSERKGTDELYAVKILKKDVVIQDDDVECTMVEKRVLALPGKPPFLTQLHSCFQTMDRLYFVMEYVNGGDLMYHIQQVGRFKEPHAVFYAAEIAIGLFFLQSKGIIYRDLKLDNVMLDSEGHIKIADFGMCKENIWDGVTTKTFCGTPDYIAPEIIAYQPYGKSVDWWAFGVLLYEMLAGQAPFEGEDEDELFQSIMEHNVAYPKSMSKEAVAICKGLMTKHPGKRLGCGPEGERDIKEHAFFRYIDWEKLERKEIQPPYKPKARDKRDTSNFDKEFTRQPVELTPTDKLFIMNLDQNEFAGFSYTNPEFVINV
Chain of Serine/threonine-protein kinase pim-1 (P11309 whole entry): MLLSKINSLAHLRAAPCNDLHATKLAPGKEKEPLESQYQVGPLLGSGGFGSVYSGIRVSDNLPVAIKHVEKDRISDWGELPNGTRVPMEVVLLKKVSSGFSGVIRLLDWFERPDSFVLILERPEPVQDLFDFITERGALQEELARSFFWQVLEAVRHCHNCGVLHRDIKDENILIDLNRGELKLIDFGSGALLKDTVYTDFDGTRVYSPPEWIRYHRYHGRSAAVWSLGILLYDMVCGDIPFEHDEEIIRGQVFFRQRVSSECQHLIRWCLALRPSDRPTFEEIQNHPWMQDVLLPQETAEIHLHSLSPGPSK

IC50 [2]: > 10 µM | IC50 [3]: > 10 µM | IC50 [4]: > 10 µM | IC50 [5]: > 10 µM | IC50 (Casein kinase 2): > 10 µM | IC50 [9]: > 10 µM | IC50 [13]: > 10 µM
SMILES: O=C(c1ccc(F)c(F)c1Nc1ccc(I)cc1F)N1CC(O)([C@@H]2CCCCN2)C1 [COBIMETINIB]
inhibition in vivo at 20 mg/kg (NCI-H2122 [1]): 87% | inhibition in vivo at 20 mg/kg (A2058): 34% | inhibition in vivo at 10 mg/kg (NCI-H2122 [6]): 80% | inhibition (888-mel): Active | Activity (G-361): 60% | inhibition in vivo at 10 mg/kg (DLD-1): 49.5% | inhibition in vivo at 5 mg/kg [7]: 106% | inhibition in vivo at 10 mg/kg (NCI-H69): 38% | inhibition in vivo at 15 mg/kg (NCI-H2122 [8]): 156% | Activity (NCI-H2122 [10]): 83% | Activity (NCI-H2122 [11]): 73% | Activity [12]: 60% | inhibition in vivo at 10 mg/kg (NCI-H441): 85% | inhibition in vivo at 5 mg/kg (HCT-116): 68.7%
